RORa inhibitor: RORA (human) inhibition | inhibition, % at 10 µM | CHO-K1 Gal4-RORA LBD luciferase reporter, luminescence | P35398 | hit rate 0.43% among 65,000;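 active = inhibition above the mean of all tested compounds plus 3 SD, cut at about 52% in these data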
Target sequence (P35398 whole entry, looked up, the tested form may be a part): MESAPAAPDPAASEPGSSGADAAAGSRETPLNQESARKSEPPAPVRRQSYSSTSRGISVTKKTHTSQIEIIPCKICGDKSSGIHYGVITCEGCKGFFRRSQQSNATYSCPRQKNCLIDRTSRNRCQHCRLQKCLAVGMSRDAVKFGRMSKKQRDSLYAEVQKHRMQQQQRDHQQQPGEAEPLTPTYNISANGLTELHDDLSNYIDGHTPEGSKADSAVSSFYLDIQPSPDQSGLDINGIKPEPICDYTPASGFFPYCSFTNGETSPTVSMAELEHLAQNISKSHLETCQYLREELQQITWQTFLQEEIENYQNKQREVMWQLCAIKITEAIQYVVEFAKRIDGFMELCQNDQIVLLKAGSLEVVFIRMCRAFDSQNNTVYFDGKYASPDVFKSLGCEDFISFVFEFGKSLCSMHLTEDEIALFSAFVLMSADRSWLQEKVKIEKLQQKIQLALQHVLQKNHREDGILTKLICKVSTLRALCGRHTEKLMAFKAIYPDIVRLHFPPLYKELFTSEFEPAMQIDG
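Material: transiently transfected CHO-K1 cells, Gal4-DBD/human RORA-LBD fusion plus 5xGal4-luciferase reporter; doses: single concentration per compound, 10 µM final; incubation: 20 h at 37 °C; detection: luminescence from basal luciferase reporter expression; read-out: % inhibition of basal luciferase versus +RORA/-RORA DMSO controls; replication: tested once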
Large screens that a line does not name were inactive. The full list was thinned out, with hits kept by preference.

c1ccc(-c2noc(-c3cccc4ccccc34)n2)cc1	none
COc1ccc(-c2nc(C#N)c(NCC3CCCO3)o2)cc1OC (configuration not stated)	none
COc1ccc(CCNc2nnc(Sc3nnnn3-c3ccccc3)s2)cc1OC	RORa inhibitor 68.9
Cn1c(CCNC(=O)c2ccccc2F)nnc1SCc1nc2ccccc2c(=O)[nH]1	none
Cc1ccc(C(=O)CSc2nnc(CNc3ccc(C)cc3C)o2)cc1	none
CSc1cccc(NS(=O)(=O)c2cccc3nsnc23)c1	none
CCOc1ccc2ccccc2c1C(=O)N1CCOCC1	none
COc1ccccc1NC(=O)COC(=O)CNC(=O)c1ccc(OC)c(OC)c1	none
Cc1cc(C)c(NC(=O)Cn2c(=O)n(Cc3ccco3)c(=O)c3ccccc32)c(C)c1	none
O=C(CSc1nnnn1-c1ccccc1)NC(=O)Nc1ccc2c(c1)OCCO2	none
O=C(NCC1CCCO1)C1CC(=O)N(C2CCCCCC2)C1 (configuration not stated)	none
CC1(C)CC(=O)C2=C(C1)Oc1nc3ccccc3cc1C2C(C#N)C#N (configuration not stated)	RORa inhibitor 72.1
CCCCNc1ncnc2c1cnn2-c1ccc(Cl)cc1	none
CCc1nn2cc(-c3ccccc3)nc2s1	RORa inhibitor 66
COc1ccc(OCc2cccc(C(=O)O)c2)cc1	RORa inhibitor 94
Cc1ccc2[nH]c(-c3cccc(N)c3)cc2c1	none
CCOC(=O)C1=C2N(C)c3ccccc3N2CCC1=O	none
Cc1nc2nc(-c3cccs3)cn2nc1C	none
COc1ccc(CNC(=O)C2CSC(=O)C2)cc1 (configuration not stated)	none
Cc1ccc(Nc2cc(C)nn2-c2nc(C)cc(=O)[nH]2)cc1	RORa inhibitor 87.9
CC(=O)NCCn1c(SCC(=O)NCC2CCCO2)nc2ccccc2c1=O (configuration not stated)	none
O=C(Nc1cnc2sc3c(n2c1=O)CCCC3)c1ccc(F)cc1	none
CCOc1ccc(CCNC(=O)C(O)c2ccccc2)cc1 (configuration not stated)	none
O=C(O)c1ccc(COc2ccc(CO)cc2Cl)cc1	none
Cc1cccc(NC(=O)c2cnc3n(c2=O)CCS3)c1	none
CC(C)(C)NC(=O)CSc1n[nH]c(=O)n1-c1ccccc1	none
O=C(O)c1cccc(COc2ccc(CO)cc2Cl)c1	RORa inhibitor 94
CC(=O)c1c(N2CCN(Cc3ccc4c(c3)OCO4)CC2)nc(=S)n(-c2ccccc2)c1C	none
N#CN=C1SCCS1	none
O=C(NCc1cccs1)C1CC(=O)N(c2ccc(F)cc2)C1 (configuration not stated)	none
OCCNc1nc(OCC(F)(F)F)nc(N2CCN(C34CC5CC(CC(C5)C3)C4)CC2)n1	none
O=C(Nc1nnc(C23CC4CC(CC(C4)C2)C3)s1)c1ccco1	none
Fc1ccc(-c2nnc(NC3=NCCCCC3)o2)cc1	RORa inhibitor 73
Cc1ccc2nc(-c3ccccc3)cn2c1	RORa inhibitor 89.1
CC1CCc2c(sc3nc(SCc4nc(-c5ccccc5)no4)n(C)c(=O)c23)C1 (configuration not stated)	none
CCc1ccc(-c2nc(CSCC(=O)N3CCN(c4ccccn4)CC3)c(C)o2)cc1	none
CN1CCN(C(=O)c2ccc(COc3ccc(Cl)cc3Cl)cc2)CC1	none
CCCN1/C(=C(/C#N)C2=NS(=O)(=O)c3ccccc32)N(C)c2ccccc21	none
N=C1C(c2ccccc2)=C(O)CN1c1ccccc1N1CCOCC1	none
CCCCNC(=O)c1cc(-c2ccc(OC)cc2)on1	none
COc1ccc(CNC(=O)CCCCCn2c(SCC#N)nc3cc4c(cc3c2=O)OCO4)cc1	none
COc1ccccc1N1CCN(c2cc(=O)n(-c3ccccc3Cl)c(=O)[nH]2)CC1	none
CCOc1ccc(C(=O)Nc2ccc(Cl)cn2)cc1Cl	none
CCOC(=O)c1c(C)c(C(=O)NCc2ccc3c(c2)OCO3)c(C)n1C	none
COc1ccc2nc(N3CCCCC3)c(C#N)cc2c1	none
COc1cccc(C2=N/C(=C\N(C)C)C(=O)O2)c1	none
COc1ccc(CCNC(=O)C2CCCN(S(C)(=O)=O)C2)cc1OC (configuration not stated)	none
CCOc1ccc(OCc2cccc(C(=O)O)c2)cc1	RORa inhibitor 94
O=C(NCc1cccnc1)C1CCN(S(=O)(=O)N2CCOCC2)CC1	none
CCOC(=O)C1=C(C)N(c2ccccc2)C(=O)C1CC(=O)O (configuration not stated)	none
COC(=O)c1cc(COc2ccc3oc(C)c(C(=O)OC)c3c2)c(C)o1	none
Cc1occc1C(=O)Nc1ccc2ccccc2c1	none
COc1ccccc1-c1cn(S(=O)(=O)c2ccc(C)cc2)nc1N	none
CC1=C(C#N)C(=O)OC(C)(C)C1	none
Cc1ccc(CS(=O)(=O)CCC(=O)NCCCN2CCCC2=O)cc1	none
CC1CN(c2ncnc3c2cnn3-c2ccc(Cl)cc2)CC(C)O1 (configuration not stated)	none
COc1ccc(-c2nc(CS(=O)CC(=O)NCc3ccco3)c(C)o2)cc1 (configuration not stated)	none
Cc1c(C(=O)Nc2ccccc2)sc2nc(-c3ccccc3)cn12	none
CS(=O)(=O)c1nc(-c2cccs2)cc(C(F)(F)F)n1	RORa inhibitor 78.2
Cc1ccc(-c2nc(-c3ccccc3)no2)c(Cl)c1	RORa inhibitor 57
Cc1cc(NO)nc(-c2ccc(Br)cc2)n1	none
CCOc1ccc(-c2cc(CCCC(=O)NCc3ccco3)no2)cc1	RORa inhibitor 58.5
O=C(CSCc1cccc(F)c1)N1CCN(c2ccccc2)CC1	none
COc1ccc2cc(C3(C)NC(=O)N(CC(=O)NCc4ccco4)C3=O)ccc2c1 (configuration not stated)	none
C=CCNc1ncnc2c1cnn2-c1cccc(C)c1	none
COc1ccc(-c2nc(CSCC(=O)N3CCc4ccccc43)c(C)o2)cc1OC	none
O=c1cc(-c2c(F)c(F)c(F)c(F)c2F)oc2c(F)c(F)c(F)c(F)c12	RORa inhibitor 84
COCCn1c(C)cc(C(=O)CSc2nnc(C)s2)c1C	RORa inhibitor 68
Cc1cccc(-n2ncc3c(N4CCOCC4)ncnc32)c1	RORa inhibitor 67
CCOc1ccc2oc(-c3ccccc3)c(C(=O)N3CCN(CCO)CC3)c2c1	none
CCOc1ccc2oc(-c3ccccc3)c(C(=O)O)c2c1	none
COc1cccc(-c2nc(-c3ccccc3)no2)c1	none
CCOc1ccccc1N(CC(=O)NC1CCCC1)C(=O)CCC(=O)Nc1cc(C)on1	none
CC(C)C1=C2CCCCC2NC(=O)N1 (configuration not stated)	none
O=C(COC(=O)c1cc(=O)[nH]c2ccccc12)NC(=O)NC1CCCCC1	none
COc1ccc(Cl)cc1NC(=O)c1cnc2n(c1=O)CCS2	none
Nc1nc2ccc(Oc3ccccc3)cc2s1	none

Screening results: PubChem, The Scripps Research Institute Molecular Screening Center
